Consider 36 molecules from ChEMBL document CHEMBL4425095, “Novel Cephalosporins Selectively Active on Nonreplicating Mycobacterium tuberculosis” (J Med Chem, 2016).

Data set [1] has as its system Mycobacterium tuberculosis. As to the kind of experiment: Potentiation of meropenem-induced bactericidal activity against wild-type replicating Mycobacterium tuberculosis H37Rv assessed as decrease in MIC90 relative to control. The data set is classed as functional.
Data set [2] deals with Mycobacterium tuberculosis. As to the kind of experiment: Bactericidal activity against wild-type non-replicating Mycobacterium tuberculosis H37Rv multi-stress model at 0.1 to 100 ug/ml incubated for 7 days measured at OD580 = 0.01 by charcoal agar resazurin assay. The data set is classed as functional, organism-based. In general terms: Alamar Blue is a resazurin reagent that responds to reducing activity.

Data set [3] can be described thus: Cytotoxicity against human HepG2 cells assessed as reduction in cell viability after 2 days by Celltiter-Glo reagent based assay. To be noted: read-out: LD50. In outline:
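HepG2 cells in DMEM with 10% FBS, pyruvate, glutamine and nonessential amino acids. Seeded at 3000 cells/well and exposed 2 days to compound or vehicle (≤1% DMSO final). Reported as LD50.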
A general note: In ATP-based viability assays light output follows the ATP content of the culture.

The nature of data set [4]: Stability in pH 5 non-replicating medium assessed as parent compound remaining at 5 to 50 ug/ml at 37 degC measured every 12 hrs up to 144 hrs by LC-MS analysis. The data set is classed as physicochemical. Particulars: buffer. In outline:
(§1)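 Compound at 50 μg/mL in cell-free PBS pH 7.4, or nonreplicating medium pH 5.0 (BSA, tyloxapol, lysine, pantothenate omitted) with or without 0.5 mM NaNO2. Poorly soluble compounds at 5 μg/mL in 50:50 acetonitrile mixtures, pH readjusted to 5.0.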

Data set [5] can be described thus: Stability in pH 7.4 phosphate buffer solution assessed as parent compound remaining at 5 to 50 ug/ml at 37 degC measured every 12 hrs up to 144 hrs by LC-MS analysis. The data set is classed as physicochemical. In a few lines:
as §1

Data set [6] concerns Mycobacterium tuberculosis. Put plainly: Bactericidal activity against wild-type replicating Mycobacterium tuberculosis H37Rv assessed as reduction in CFU in presence of beta-lactamase inhibitor clavulanate. The data set is classed as functional, organism-based.
The nature of data set [7]: Stability in pH 5 non-replicating medium containing 0.5 mM NaNO2 assessed as parent compound remaining at 5 to 50 ug/ml at 37 degC measured every 12 hrs up to 144 hrs by LC-MS analysis. To be noted: buffer. The data set is classed as physicochemical. In a few lines:
as §1

In data set [8] the test system is Mycobacterium tuberculosis. As to the kind of experiment: Bactericidal activity against wild-type non-replicating Mycobacterium tuberculosis H37Rv multi-stress model incubated for 7 days measured at OD580 = 0.01 by charcoal agar resazurin assay. The data set is classed as functional, organism-based. In outline:
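Nonreplicating wild-type H37Rv at OD580 0.1 or 0.01 treated 7 days with or without 0.5 mM NaNO2. 10 μL spotted onto 7H11-OADC-charcoal agar and incubated 7–10 days at 37 °C. Developed with Alamar blue:Tween80 1:1 for 1 h; fluorescence read at ex 530/em 590. Complete loss of fluorescence taken as ≥2–3 log10 CFU reduction.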

Data set [9] relates to Mycobacterium tuberculosis. Put plainly: Bactericidal activity against wild-type non-replicating Mycobacterium tuberculosis H37Rv at 1 to 100 ug/ml incubated for 7 days measured at OD580 = 0.1 in presence of 1 mM NaNO2. The data set is classed as functional, organism-based. In outline: (§2)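 Wild-type H37Rv resuspended at OD580 0.1 in nonreplicating medium with NaNO2 at 0–1 mM, one plate per nitrite level. Exposed to compound for 7 days, then standard outgrowth assay to estimate survivors.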

Data set [10] has as its system Mycobacterium tuberculosis. Put plainly: Bactericidal activity against wild-type non-replicating Mycobacterium tuberculosis H37Rv at 1 to 100 ug/ml incubated for 7 days measured at OD580 = 0.1 in presence of up to 0.5 mM NaNO2. The data set is classed as functional, organism-based. In outline: as §2

Molecules are shown by their SMILES. ≈ marks a conversion by molar mass, not a printed value. Calls of active or inactive are those of the source. The calls are words filed in the database; no cut-off is given here.

With `O=C(O)[C@H]1/C(=C/CO)O[C@@H]2CC(=O)N21` [CLAVULANIC ACID], the “fold change (FC)” value in data set [1] came to 4.
For the molecule `CC1=C(c2nc(C)no2)N2C(=O)[C@@H](NC(=O)OCC(Cl)(Cl)Cl)[C@H]2SC1`, the result in [2] was Active. In addition, the CC50 at 48 h in [3] is over 100 µg/mL.
For `CCCCOC(=O)C1=C(C)CS[C@@H]2[C@H](NC(=O)CCc3ccccc3)C(=O)N12` the same measures were “Active” and over 100 µg/mL.
`CC1=C(c2nc(C)no2)N2C(=O)[C@@H](NC(=O)COc3ccc(Cl)cc3)[C@H]2SC1`: in [2], the outcome was Active. In data set [3], the CC50 at 48 h is 19.5 µg/mL (≈ 46.4 µM).
As for `CCCc1noc(C2=C(C)CS[C@@H]3[C@H](NC(=O)COc4ccc(Cl)cc4)C(=O)N23)n1`, the result in [2] was Active. The CC50 at 48 h in data set [3] was 64.3 µg/mL (≈ 143 µM).
For `CCCc1noc(C2=C(C)CS[C@@H]3[C@H](NC(=O)c4ccc(Cl)cc4)C(=O)N23)n1` the same measures were “Active” and over 100 µg/mL.
Take `CCCN[C@@H]1C(=O)N2C(C(=O)OCCC)=C(C)CS[C@H]12`: the Stability in data set [4] is on record as 100%; in data set [5] it was 100%; in data set [7], 40%. In addition, the result in data set [6] was inactive. The CC50 at 48 h in data set [3] was over 100 µg/mL.
Regarding `CCCOC(=O)N[C@@H]1C(=O)N2C(C(=O)OCCC)=C(C)CS[C@H]12`, the Stability amounted to 100% in data set [4], 80% in data set [5] and 100% in [7]. In addition, the result in data set [6] was inactive. Also, in data set [3], the CC50 at 48 h was over 100 µg/mL.
On to `CC1=C(C(=O)O)N2C(=O)[C@@H](NC(=O)c3ccc(Cl)cc3)[C@H]2SC1`, for which the CC50 at 48 h in data set [3] is over 100 µg/mL.
The same measure, in the same setting: the result for `CCCCOC(=O)C1=C(C)CS[C@@H]2[C@H](NC(=O)CCc3ccc(Cl)cc3)C(=O)N12` reads over 100 µg/mL; that for `CCCc1noc(C2=C(C)CS[C@@H]3[C@H](NC(=O)Cc4ccc(OC)cc4)C(=O)N23)n1`, 72.4 µg/mL (≈ 169 µM).
Regarding `COC(=O)C1=C(C)CS[C@@H]2[C@H](NC(=O)COc3ccc(Cl)cc3)C(=O)N12`, the CC50 at 48 h in data set [3] was over 100 µg/mL.
On the same count and under the same terms, the result for `CCOC(=O)C1=C(C)CS[C@@H]2[C@H](NC(=O)COc3ccccc3)C(=O)N12` reads over 100 µg/mL; that for `CCCCOC(=O)C1=C(C)CS[C@@H]2[C@H](NC(=O)COc3ccc(Cl)cc3)C(=O)N12`, over 100 µg/mL.
Consider `C=CC1=C(C(=O)O)N2C(=O)[C@@H](NC(=O)/C(=N\O)c3csc(N)n3)[C@H]2SC1`, for which the CC50 at 48 h in data set [3] is over 100 µg/mL.
Consider `CC1=C(c2nc(C)no2)N2C(=O)[C@@H](NC(=O)Cc3ccc(Cl)c(Cl)c3)[C@H]2SC1`, for which the CC50 at 48 h in data set [3] was 18.9 µg/mL (≈ 42.9 µM).
Same read-out and setting: the result for `CC1=C(C(=O)O)N2C(=O)[C@@H](NC(=O)CCc3ccc(Br)cc3)[C@H]2SC1` reads over 100 µg/mL.
Regarding `CCCc1noc(C2=C(C)CS[C@@H]3[C@H](NC(=O)CCc4ccc(OC)cc4)C(=O)N23)n1`, the outcome in data set [2] was Active. The CC50 at 48 h in data set [3] was over 100 µg/mL.
On to `CCCCOC(=O)C1=C(C)CS[C@@H]2[C@H](NC(=O)COc3ccc(OC)cc3)C(=O)N12`, for which the CC50 at 48 h in data set [3] was over 100 µg/mL.
On the same count and under the same terms, the result for `CCCOC(=O)C1=C(C)CS[C@@H]2[C@H](NC(=O)COc3ccc(Cl)cc3)C(=O)N12` reads 49.2 µg/mL (≈ 116 µM); that for `CC1=C(c2nc(C)no2)N2C(=O)[C@@H](NC(=O)OCC(C)(C)C)[C@H]2SC1`, over 100 µg/mL; that for `CC1=CS[C@@H]2[C@H](NC(=O)COc3ccccc3)C(=O)N2[C@H]1CO`, over 100 µg/mL.
In the case of `CC(=O)OCC1=C(C(=O)O)N2C(=O)[C@@H](NC(=O)Cc3cccs3)[C@H]2SC1` [CEPHALOTHIN], the CC50 at 48 h in [3] was over 100 µg/mL.
Regarding `CCOC(=O)C1=C(C)CS[C@@H]2[C@H](NC(=O)CCc3ccc(OC)cc3)C(=O)N12`, in data set [2], the outcome was Active. The CC50 at 48 h in [3] was over 100 µg/mL.
In the case of `COc1ccc(OCC(=O)N[C@@H]2C(=O)N3C(C(=O)OCc4ccccc4)=C(C)CS[C@H]23)cc1`, in data set [3], the CC50 at 48 h was over 100 µg/mL.
Same read-out and setting: the result for `COC(=O)C1=C(C)CS[C@@H]2[C@H](NC(=O)COc3ccccc3)C(=O)N12` reads over 100 µg/mL; that for `CCCCOc1ccc(CCC(=O)N[C@@H]2C(=O)N3C(c4nc(CCC)no4)=C(C)CS[C@H]23)cc1`, over 100 µg/mL.
On the same count and under the same terms, the result for `CCCc1noc(C2=C(C)CS[C@@H]3[C@H](NC(=O)Cc4ccccc4)C(=O)N23)n1` reads over 100 µg/mL.
For `CC1=C(C(=O)O)N2C(=O)[C@@H](NC(=O)[C@H](N)c3ccccc3)[C@H]2SC1` [CEPHALEXIN ANHYDROUS], the outcome in [8] was inactive.
Turning to `CCCOC(=O)C1=C(C)CS[C@@H]2[C@H](NC(=O)[C@H](N)c3ccccc3)C(=O)N12`, the CC50 at 48 h in data set [3] is over 100 µg/mL.
On the same count and under the same terms, the result for `C#CCOC(=O)C1=C(C)CS[C@@H]2[C@H](NC(=O)CCc3ccc(Cl)cc3)C(=O)N12` reads over 100 µg/mL; that for `CC1=C(c2nc(C)no2)N2C(=O)[C@@H](NC(=O)Cc3ccc(C)cc3)[C@H]2SC1`, over 100 µg/mL.
With `CO[C@H]1/C=C/O[C@@]2(C)Oc3c(C)c(O)c4c(O)c(c(/C=N/N5CCN(C)CC5)c(O)c4c3C2=O)NC(=O)/C(C)=C\C=C\[C@H](C)[C@H](O)[C@@H](C)[C@@H](O)[C@@H](C)[C@H](OC(C)=O)[C@@H]1C`, in data set [9], the result was Active. Further, the result in data set [10] was inactive.
For the molecule `COc1ccc(CCC(=O)N[C@@H]2C(=O)N3C(C(=O)OCc4ccccc4)=C(C)CS[C@H]23)cc1`, the CC50 at 48 h in [3] was over 100 µg/mL.
With `COC(=O)C1=C(C)CS[C@@H]2[C@H](NC(=O)[C@H](N)c3ccccc3)C(=O)N12`, the CC50 at 48 h in [3] was over 100 µg/mL.
Turning to `CCCc1noc(C2=C(C)CS[C@@H]3[C@H](NC(=O)CCc4ccccc4Cl)C(=O)N23)n1`, the CC50 at 48 h in data set [3] was over 100 µg/mL.
